Data set [1] deals with T1, DNA topoisomerase 1 (Homo sapiens) (UniProt P11387).
T1 sequence (whole entry): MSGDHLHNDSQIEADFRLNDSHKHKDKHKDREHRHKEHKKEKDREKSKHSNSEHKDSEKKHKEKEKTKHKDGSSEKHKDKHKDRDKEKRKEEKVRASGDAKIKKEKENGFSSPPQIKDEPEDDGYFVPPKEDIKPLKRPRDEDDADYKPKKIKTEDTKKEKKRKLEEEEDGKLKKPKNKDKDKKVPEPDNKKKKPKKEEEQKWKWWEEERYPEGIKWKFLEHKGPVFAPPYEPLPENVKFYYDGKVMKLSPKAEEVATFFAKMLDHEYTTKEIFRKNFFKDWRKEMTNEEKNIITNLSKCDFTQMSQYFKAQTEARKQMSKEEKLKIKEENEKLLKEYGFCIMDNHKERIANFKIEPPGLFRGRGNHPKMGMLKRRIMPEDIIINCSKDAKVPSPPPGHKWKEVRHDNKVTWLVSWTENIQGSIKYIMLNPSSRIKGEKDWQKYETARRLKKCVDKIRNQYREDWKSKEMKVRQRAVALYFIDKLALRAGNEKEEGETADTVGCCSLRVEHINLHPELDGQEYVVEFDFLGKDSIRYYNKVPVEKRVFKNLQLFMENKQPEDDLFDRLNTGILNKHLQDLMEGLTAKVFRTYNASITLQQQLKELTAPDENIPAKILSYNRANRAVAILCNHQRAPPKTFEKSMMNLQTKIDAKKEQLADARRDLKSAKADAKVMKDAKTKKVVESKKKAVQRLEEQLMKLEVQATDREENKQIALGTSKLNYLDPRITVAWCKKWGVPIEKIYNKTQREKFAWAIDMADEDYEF
Put plainly: Inhibition of topoisomerase 1-mediated relaxation of supercoiled pBR322 DNA at 20 uM after 20 mins using ethidium bromide staining by electrophoresis relative to control. The gist of the method: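 Nuclear extract (50 ng) used as the topoisomerase I source with 60 ng supercoiled pBR322 and 20 µM drug, 20 min at 37 °C. Reaction stopped with 0.05% SDS, then electrophoresis run without ethidium bromide and gel stained afterwards. Supercoiled band quantified by densitometry relative to DNA alone without enzyme (100%). Camptothecin at 50 µM was the positive control.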

Data set [2] deals with Calf thymus DNA. The data set can be described thus: Binding affinity to calf thymus DNA assessed as increase in melting temperature at 1 uM by spectrophotometer analysis. Format: nucleic-acid assay. As to conditions: Bos taurus.
The test system of data set [3] is K562. Put plainly: Resistant factor, ratio of IC50 human K/VP.5 cells to IC50 for human K562 cells. Format: functional. In outline:
(§1)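 Suspension cultures in αMEM with 10% fetal calf serum: parental K562 and the etoposide-resistant sub-line K/VP.5, which has reduced topoisomerase IIα. Drugs freshly dissolved in DMSO (final ≤1.9% v/v) and given for 72 h, then MTS reduction read by absorbance. IC50 from triplicate data fitted to a four-parameter logistic equation. Resistance factor is IC50 in K/VP.5 divided by IC50 in K562.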

A short description of data set [4]: Cytotoxicity against human K/VP.5 cells after 72 hrs by MTS assay. It is filed as functional, cell-based. As to conditions: K/VP.5, 72 h. In outline: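 Suspension cultures in αMEM with 10% fetal calf serum: parental K562 and the etoposide-resistant sub-line K/VP.5, which has reduced topoisomerase IIα. IC50 from triplicate data fitted to a four-parameter logistic equation. Resistance factor is IC50 in K/VP.5 divided by IC50 in K562.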
On the technique in general: Tetrazolium dyes change colour on reduction, which living cells bring about.

For data set [5], the system named is K562. Put plainly: Cytotoxicity against human K562 cells after 72 hrs by MTS assay. As to conditions: K562, 72 h. It is filed as functional, cell-based. The gist of the method:
as §1

In data set [6] the target is DNA topoisomerase 2-alpha (Homo sapiens) (UniProt P11388). Put plainly: Inhibition of human recombinant topoisomerase 2 alpha assessed as stabilization of enzyme-PBR322 DNA complex at 100 uM relative to control. The gist of the method:
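Closed circular pBR322 DNA with topoisomerase IIα and 100 µM compound at 37 °C; components mixed on ice before drug addition. Complexes trapped with SDS and products separated by gel electrophoresis containing ethidium bromide. Linear DNA bands quantified by densitometry relative to the band from 100 µM etoposide, set to 100%.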

For data set [7] the target is unchanged. The data set can be described thus: Inhibition of human recombinant topoisomerase 2 alpha-mediated Crithidia fasciculate kDNA decatenation at 20 uM relative to control. The gist of the method:
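Topoisomerase IIα decatenation of kDNA with 20 µM compound, analysed by gel electrophoresis. Fully decatenated open circular DNA band quantified by densitometry. Inhibition calculated as 100 minus percentage relative integrated band intensity. Etoposide included as a control.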

Data set [8] relates to DC3F. Put plainly: Cytotoxicity against hamster DC-3F cells. It is filed as functional, cell-based. As to conditions: Cricetulus griseus.
The nature of data set [9]: Chemical stability in DMSO-d6 assessed as decomposition after 24 hrs. Format: physicochemical.

What is called inhibition is how much of the control response was suppressed. As a reminder, the ΔTm is the shift of the melting midpoint relative to a reference. Broadly, the IC50 is the concentration that inhibits the measured activity by half. A low value points to higher potency.

Sequence of DNA topoisomerase 2-alpha (Homo sapiens) (P11388 whole entry): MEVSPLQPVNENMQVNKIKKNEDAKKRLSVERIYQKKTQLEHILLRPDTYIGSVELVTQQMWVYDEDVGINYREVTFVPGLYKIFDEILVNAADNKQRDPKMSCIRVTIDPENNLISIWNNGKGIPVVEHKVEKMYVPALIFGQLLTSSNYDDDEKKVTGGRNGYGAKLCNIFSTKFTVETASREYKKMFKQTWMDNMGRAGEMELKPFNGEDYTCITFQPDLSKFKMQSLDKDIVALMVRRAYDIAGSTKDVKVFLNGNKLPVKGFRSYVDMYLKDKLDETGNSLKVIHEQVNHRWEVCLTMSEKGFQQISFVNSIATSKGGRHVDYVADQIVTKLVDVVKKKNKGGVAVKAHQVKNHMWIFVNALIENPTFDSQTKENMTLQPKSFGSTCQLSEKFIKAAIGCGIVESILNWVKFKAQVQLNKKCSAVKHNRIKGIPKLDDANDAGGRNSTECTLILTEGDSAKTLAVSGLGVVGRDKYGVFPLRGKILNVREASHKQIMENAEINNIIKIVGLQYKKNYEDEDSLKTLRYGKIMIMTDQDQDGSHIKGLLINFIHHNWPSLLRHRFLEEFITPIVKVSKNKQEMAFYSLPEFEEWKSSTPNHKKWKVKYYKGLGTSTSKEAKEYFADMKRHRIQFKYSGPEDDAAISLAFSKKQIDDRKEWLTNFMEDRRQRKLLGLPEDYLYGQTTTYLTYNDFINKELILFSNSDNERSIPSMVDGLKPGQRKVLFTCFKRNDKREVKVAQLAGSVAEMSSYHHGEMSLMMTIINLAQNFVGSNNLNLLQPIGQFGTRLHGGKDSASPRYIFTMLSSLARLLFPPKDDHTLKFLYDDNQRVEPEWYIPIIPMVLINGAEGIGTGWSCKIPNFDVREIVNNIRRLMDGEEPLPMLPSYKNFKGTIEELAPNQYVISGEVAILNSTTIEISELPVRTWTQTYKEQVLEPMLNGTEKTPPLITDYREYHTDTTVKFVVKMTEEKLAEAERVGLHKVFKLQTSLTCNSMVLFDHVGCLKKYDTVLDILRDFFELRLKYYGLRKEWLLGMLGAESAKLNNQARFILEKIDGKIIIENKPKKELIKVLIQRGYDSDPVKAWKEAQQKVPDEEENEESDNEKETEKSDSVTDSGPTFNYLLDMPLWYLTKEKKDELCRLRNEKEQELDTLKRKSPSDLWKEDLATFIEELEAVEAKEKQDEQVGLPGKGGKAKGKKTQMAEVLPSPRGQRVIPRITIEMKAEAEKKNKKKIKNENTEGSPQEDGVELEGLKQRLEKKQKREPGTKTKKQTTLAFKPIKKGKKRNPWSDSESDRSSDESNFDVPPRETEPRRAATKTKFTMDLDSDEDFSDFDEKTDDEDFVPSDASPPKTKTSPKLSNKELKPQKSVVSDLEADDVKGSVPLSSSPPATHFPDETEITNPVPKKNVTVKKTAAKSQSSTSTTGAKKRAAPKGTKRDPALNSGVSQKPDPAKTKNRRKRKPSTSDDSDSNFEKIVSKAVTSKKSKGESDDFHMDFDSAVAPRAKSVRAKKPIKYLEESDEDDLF

As to `Cn1cc(NC(=O)c2cc(N)cn2C)cc1C(=O)NCCn1nc2c3c(cccc31)C(=O)c1ccccc1-2`, the figures for the inhibition in data set [1] and in data set [7] were 49% and 91%, respectively. The ΔTm in data set [2] is 2.7 °C. Also, the “Ratio IC50” value in data set [3] is given as 1.5. Further, the IC50 in data set [4] stood at 6.4 µM; in data set [5], 4.1 µM. Moreover, in data set [6], the % cleavage turned out to be 6%.

For the molecule `Cn1cc(NC(=O)c2cc(NC(=O)OC(C)(C)C)cn2C)cc1C(=O)NCCn1nc2c3c(cccc31)C(=O)c1ccccc1-2`, the inhibition in data set [1] is 31%; in data set [7] it was 91%. Moreover, in data set [2], the ΔTm is 0.4 °C. In addition, in data set [3], the “Ratio IC50” value was 0.8. Besides, the IC50 in data set [4] stood at 0.82 µM; in data set [5], 1 µM. In [6], the % cleavage worked out at 4%.

As for `CN(C)CC(=O)Nc1cc(C(=O)Nc2cc(C(=O)NCCn3nc4c5c(cccc53)C(=O)c3c(Cl)cccc3-4)n(C)c2)n(C)c1`, the inhibition worked out at 31% in data set [1] and 97% in data set [7]. The ΔTm in data set [2] is 1.7 °C. Moreover, the “Ratio IC50” value in [3] amounted to 1.1. In addition, the IC50 in data set [4] stood at 0.21 µM; in data set [5] it was 0.19 µM.

Take `CN(C)CC(=O)Nc1cc(C(=O)NCCn2nc3c4c(cccc42)C(=O)c2c(Cl)cccc2-3)n(C)c1`: the inhibition worked out at 21% in data set [1] and 97% in [7]. In addition, the ΔTm in data set [2] worked out at 0.6 °C. For the same molecule, the “Ratio IC50” value in data set [3] is 1.5. For the same molecule, the results for the IC50 in data set [4] and in data set [5] were 5.3 µM and 3.5 µM, respectively. Besides, the % cleavage in [6] was 22%.

As to `O=C1c2ccccc2-c2nn(CCO)c3cccc1c23`, the inhibition in data set [1] was found to be 66%; in data set [7], 60%. Moreover, the ΔTm in data set [2] turned out to be 0.9 °C. Besides, the “Ratio IC50” value in [3] turned out to be 0.9. The IC50 in data set [4] is 10.2 µM; in data set [5], 11.9 µM. Also, in data set [6], the % cleavage turned out to be 24%.

Turning to `Cn1cc(NC(=O)c2cc(NC(=O)CNC(=N)N)cn2C)cc1C(=O)NCCC(=N)N` [NETROPSIN], the ΔTm in data set [2] came out at 5.7 °C. The IC50 was 3.2 mM in [8], > 50 µM in [4] and > 50 µM in data set [5]. The % cleavage in [6] worked out at 0%. Besides, the inhibition in [7] was found to be 39%.

Regarding `Cn1cc(N)cc1C(=O)NCCn1nc2c3c(cccc31)C(=O)c1c(Cl)cccc1-2`, the values for the inhibition in [1] and in data set [7] were 14% and 91%, respectively. In addition, the ΔTm in [2] was 0.8 °C. Further, the “Ratio IC50” value in data set [3] is given as 1.2. The results for the IC50 in data set [4] and in data set [5] were 11.4 µM and 9.9 µM, respectively. In addition, the % cleavage in data set [6] worked out at 29%.

On to `Cn1cc(NC(=O)OC(C)(C)C)cc1C(=O)NCCn1nc2c3c(cccc31)C(=O)c1c(Cl)cccc1-2`, for which the figures for the inhibition in data set [1] and in data set [7] were 47% and 94%, respectively. Further, in [2], the ΔTm came to 0.7 °C. Also, in data set [3], the “Ratio IC50” value was 1. The IC50 in data set [4] was determined as 11 µM; in [5] it was 10.7 µM. The % cleavage in [6] was found to be 11%. For the same molecule, in data set [9], the Stability entry was “Stable”.

Turning to `Cn1cc(N)cc1C(=O)NCCn1nc2c3c(cccc31)C(=O)c1ccccc1-2`, the values for the inhibition in data set [1] and in data set [7] were 10% and 94%, respectively. For the same molecule, the thermal shift (ΔTm) in data set [2] amounted to 1.8 °C. Moreover, in data set [3], the “Ratio IC50” value was determined as 1.7. For the same molecule, the IC50 in data set [4] is 21.9 µM; in data set [5], 12.7 µM. Further, the % cleavage in data set [6] was determined as 26%.

In the case of `Cn1cc(NC(=O)OC(C)(C)C)cc1C(=O)NCCn1nc2c3c(cccc31)C(=O)c1ccccc1-2`, the figures for the inhibition in data set [1] and in data set [7] were 11% and 91%, respectively. Also, in data set [2], the ΔTm was determined as 1.3 °C. Further, the “Ratio IC50” value in data set [3] came out at 1.5. In addition, the IC50 was 22 µM in data set [4] and 14.4 µM in data set [5]. In addition, the % cleavage in data set [6] was found to be 18%. Moreover, the Stability entry in data set [9] is reported as “Stable”.

`Cn1cc(NC(=O)c2cc(N)cn2C)cc1C(=O)NCCn1nc2c3c(cccc31)C(=O)c1c(Cl)cccc1-2`: the figures for the inhibition in data set [1] and in data set [7] were 52% and 94%, respectively. Also, in [2], the ΔTm turned out to be 0.6 °C. In [3], the “Ratio IC50” value was 2.9. In addition, the IC50 amounted to 36.6 µM in [4] and 12.5 µM in [5]. In data set [6], the % cleavage is 16%.

Regarding `Cn1cc(NC(=O)c2cc(NC(=O)OC(C)(C)C)cn2C)cc1C(=O)NCCn1nc2c3c(cccc31)C(=O)c1c(Cl)cccc1-2`, the inhibition stood at 47% in data set [1] and 97% in data set [7]. Further, the ΔTm in data set [2] is 1 °C. Further, the “Ratio IC50” value in data set [3] was found to be 0.7. For the same molecule, the values for the IC50 in data set [4] and in data set [5] were 1.4 µM and 2 µM, respectively. In addition, the % cleavage in data set [6] was 24%.

Take `NCCn1nc2c3c(cccc31)C(=O)c1c(Cl)cccc1-2`: the inhibition in data set [1] worked out at 62%; in data set [7], 100%. Besides, the ΔTm in data set [2] was 2.7 °C. Also, in [3], the “Ratio IC50” value is 1. Also, the IC50 was 3.5 µM in data set [4] and 3.3 µM in data set [5]. The % cleavage in data set [6] came out at 18%.

Take `O=C1c2c(Cl)cccc2-c2nn(CCO)c3cccc1c23`: the inhibition in [1] was 70%; in [7], 56%. In addition, the ΔTm in data set [2] came out at 0.3 °C. In data set [3], the “Ratio IC50” value was 0.8. Further, the IC50 worked out at 12 µM in data set [4] and 14.3 µM in data set [5]. Moreover, the % cleavage in data set [6] was 14%.

`CN(C)CC(=O)Nc1cc(C(=O)Nc2cc(C(=O)NCCn3nc4c5c(cccc53)C(=O)c3ccccc3-4)n(C)c2)n(C)c1`: the results for the inhibition in [1] and in [7] were 23% and 91%, respectively. In addition, the ΔTm in data set [2] came out at 4.3 °C. For the same molecule, the “Ratio IC50” value in data set [3] came out at 1.1. For the same molecule, the results for the IC50 in data set [4] and in [5] were 0.14 µM and 0.13 µM, respectively.

As to `CN(C)CCNc1cccc2c1C(=O)c1cccc3c1c-2nn3CCNC(=O)c1cc(NC(=O)c2cc(NC(=O)CN(C)C)cn2C)cn1C`, the ΔTm in [2] was 5.3 °C. Moreover, the “Ratio IC50” value in data set [3] amounted to 3. Also, the IC50 in data set [4] turned out to be 0.63 µM; in data set [5], 0.21 µM.

In the case of `CN(C)CC(=O)Nc1cc(C(=O)NCCn2nc3c4c(cccc42)C(=O)c2ccccc2-3)n(C)c1`, the inhibition in [1] stood at 16%; in data set [7], 94%. Besides, the ΔTm in [2] was found to be 1.6 °C. In addition, in data set [3], the “Ratio IC50” value is reported as 1.4. Also, the figures for the IC50 in data set [4] and in [5] were 3.9 µM and 2.7 µM, respectively. The % cleavage in data set [6] is 18%.

Turning to `COc1cccc2c1C(=O)c1c(O)c3c(c(O)c1C2=O)C[C@@](O)(C(=O)CO)C[C@@H]3O[C@H]1C[C@H](N)[C@H](O)[C@H](C)O1` [DOXORUBICIN], the ΔTm in data set [2] stood at 8.4 °C. Besides, inhibition in data set [5] was half-maximal at 0.033 µM (IC50). Moreover, the % cleavage in [6] was 0%. Moreover, the inhibition in data set [7] worked out at 30%.

In the case of `NCCn1nc2c3c(cccc31)C(=O)c1ccccc1-2`, the inhibition in [1] was found to be 100%; in data set [7], 75%. In [2], the ΔTm was determined as 2.2 °C. Besides, in data set [3], the “Ratio IC50” value worked out at 1.7. The IC50 in data set [4] amounted to 3.1 µM; in data set [5], 1.8 µM. Besides, the % cleavage in data set [6] was determined as 29%.

These data come from ChEMBL document CHEMBL1165940, “Design, synthesis and biological evaluation of a novel series of anthrapyrazoles linked with netropsin-like oligopyrrole carboxamides as anticancer agents” (Bioorg Med Chem, 2010).
